# Assay results as given in ChEMBL document CHEMBL5247578, “Effective synthesis of benzimidazoles-imidazo[1,2-a]pyrazine conjugates: A comparative study of mono-and bis-benzimidazoles for antitumor activity” (Eur J Med Chem, 2019).
# Assays:
# Format in all cases: functional
# [1] = tested on: A549; assay: Antiproliferative activity against human A549 cells assessed as cell growth at 0.000001 M incubated for 48 hrs by SRB assay relative to control; conditions: read-out: Activity
# In short: (§1)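 NCI-60 five-dose screen over 10^-4–10^-8 M (10-fold dilutions). Cells grown in RPMI 1640 with 5% FBS and 2 mM L-glutamine, seeded at 5,000–40,000 cells/well and preincubated 24 h. Drug from DMSO stock, 48 h at 37 °C, 5% CO2. Adherent cells TCA-fixed and stained with 0.4% SRB; A515 read. Percent growth = (Ti−Tz)/(C−Tz)×100, or (Ti−Tz)/Tz×100 when Ti<Tz.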
# [2] = tested on: A549; assay: Antiproliferative activity against human A549 cells assessed as cell growth at 0.0001 M incubated for 48 hrs by SRB assay relative to control; conditions: read-out: Activity; in short: as §1
# [3] = tested on: RXF 393; assay: Growth inhibition against human RXF 393 cells incubated for 48 hrs by sulforhodamine B assay
# [4] = tested on: HT-29; assay: Antiproliferative activity against human HT-29 cells assessed as cell growth at 0.00000001 M incubated for 48 hrs by SRB assay relative to control; conditions: dose 10 nM, read-out: Activity
# In short: (§2)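 NCI-60 five-dose screen (10^-4 to 10^-8 M). Cells grown in RPMI 1640 with 5% FBS and 2 mM L-glutamine, plated at 5,000-40,000 cells/well and preincubated 24 h. Drug given from DMSO stock, then 48 h at 37 °C, 5% CO2. For adherent lines, cells fixed with cold TCA, SRB-stained and read at 515 nm. Percent growth taken against time-zero and untreated control.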
# [5] = tested on: PC-3; assay: Growth inhibition against human PC-3 cells assessed as total growth inhibitory concentration incubated for 48 hrs by sulforhodamine B assay
# [6] = tested on: SF-539; assay: Growth inhibition against human SF-539 cells assessed as total growth inhibitory concentration incubated for 48 hrs by sulforhodamine B assay
# [7] = tested on: RPMI-8226; assay: Antiproliferative activity against human RPMI-8226 cells assessed as cell growth at 0.0001 M incubated for 48 hrs by SRB assay relative to control; conditions: read-out: Activity
# [8] = tested on: MDA-MB-435; assay: Antiproliferative activity against human MDA-MB-435 cells assessed as cell growth at 0.00001 M incubated for 48 hrs by SRB assay relative to control; conditions: read-out: Activity
# [9] = tested on: NCI-H226; assay: Growth inhibition against human NCI-H226 cells incubated for 48 hrs by sulforhodamine B assay
# [10] = tested on: TK-10; assay: Antiproliferative activity against human TK-10 cells assessed as cell growth at 0.000001 M incubated for 48 hrs by SRB assay relative to control; conditions: read-out: Activity
# [11] = tested on: MDA-MB-435; assay: Antiproliferative activity against human MDA-MB-435 cells assessed as cell growth at 0.00000001 M incubated for 48 hrs by SRB assay relative to control; conditions: dose 10 nM, read-out: Activity
# [12] = tested on: A498; assay: Growth inhibition against human A498 cells incubated for 48 hrs by sulforhodamine B assay
# [13] = tested on: DU-145; assay: Growth inhibition against human DU-145 cells incubated for 48 hrs by sulforhodamine B assay
# [14] = tested on: COLO 205; assay: Growth inhibition against human COLO 205 cells incubated for 48 hrs by sulforhodamine B assay
# [15] = tested on: SF-295; assay: Growth inhibition against human SF-295 cells incubated for 48 hrs by sulforhodamine B assay
# [16] = tested on: HCT-116; assay: Antiproliferative activity against human HCT-116 cells assessed as cell growth at 0.0000001 M incubated for 48 hrs by SRB assay relative to control; conditions: dose 100 nM, read-out: Activity; in short: as §2
# [17] = tested on: A549; assay: Antiproliferative activity against human A549 cells assessed as cell growth at 0.00000001 M incubated for 48 hrs by SRB assay relative to control; conditions: dose 10 nM, read-out: Activity; in short: as §1
# [18] = tested on: PC-3; assay: Antiproliferative activity against human PC-3 cells assessed as cell growth at 0.000001 M incubated for 48 hrs by SRB assay relative to control; conditions: read-out: Activity
# [19] = tested on: ACHN; assay: Growth inhibition against human ACHN cells assessed as total growth inhibitory concentration incubated for 48 hrs by sulforhodamine B assay
# [20] = tested on: SF-539; assay: Antiproliferative activity against human SF-539 cells assessed as cell growth at 0.0000001 M incubated for 48 hrs by SRB assay relative to control; conditions: dose 100 nM, read-out: Activity
# [21] = tested on: NCI/ADR-RES; assay: Antiproliferative activity against human NCI/ADR-RES cells assessed as cell growth at 0.000001 M incubated for 48 hrs by SRB assay relative to control; conditions: read-out: Activity
# [22] = tested on: UACC-62; assay: Antiproliferative activity against human UACC-62 cells assessed as cell growth at 0.00001 M incubated for 48 hrs by SRB assay relative to control; conditions: read-out: Activity
# [23] = tested on: KM12; assay: Antiproliferative activity against human KM12 cells assessed as cell growth at 0.00000001 M incubated for 48 hrs by SRB assay relative to control; conditions: dose 10 nM, read-out: Activity
# [24] = tested on: SK-OV-3; assay: Antiproliferative activity against human SK-OV-3 cells assessed as cell growth at 0.00000001 M incubated for 48 hrs by SRB assay relative to control; conditions: dose 10 nM, read-out: Activity
# [25] = tested on: NCI-H23; assay: Antiproliferative activity against human NCI-H23 cells assessed as cell growth at 0.0000001 M incubated for 48 hrs by SRB assay relative to control; conditions: dose 100 nM, read-out: Activity
# [26] = tested on: RXF 393; assay: Antiproliferative activity against human RXF 393 cells assessed as cell growth at 0.00001 M incubated for 48 hrs by SRB assay relative to control; conditions: read-out: Activity
# [27] = tested on: SK-OV-3; assay: Antiproliferative activity against human SK-OV-3 cells assessed as cell growth at 0.0000001 M incubated for 48 hrs by SRB assay relative to control; conditions: dose 100 nM, read-out: Activity
# [28] = tested on: OVCAR-8; assay: Antiproliferative activity against human OVCAR-8 cells assessed as cell growth inhibition by measuring lethal concentration incubated for 48 hrs by sulforhodamine B assay; conditions: read-out: LC50 (the source's name)
# [29] = tested on: UACC-62; assay: Antiproliferative activity against human UACC-62 cells assessed as cell growth at 0.0001 M incubated for 48 hrs by SRB assay relative to control; conditions: read-out: Activity
# [30] = tested on: HOP-92; assay: Antiproliferative activity against human HOP-92 cells assessed as cell growth at 0.000001 M incubated for 48 hrs by SRB assay relative to control; conditions: read-out: Activity; in short: as §2
# [31] = tested on: A498; assay: Antiproliferative activity against human A498 cells assessed as cell growth at 0.000001 M incubated for 48 hrs by SRB assay relative to control; conditions: read-out: Activity; in short: as §1
# [32] = tested on: CAKI-1; assay: Antiproliferative activity against human CAKI-1 cells assessed as cell growth at 0.0001 M incubated for 48 hrs by SRB assay relative to control; conditions: read-out: Activity; in short: as §1
# [33] = tested on: MDA-MB-468; assay: Antiproliferative activity against human MDA-MB-468 cells assessed as cell growth at 0.00001 M incubated for 48 hrs by SRB assay relative to control; conditions: read-out: Activity
# [34] = tested on: HT-29; assay: Antiproliferative activity against human HT-29 cells assessed as cell growth inhibition by measuring lethal concentration incubated for 48 hrs by sulforhodamine B assay; conditions: read-out: LC50 (the source's name)
# [35] = tested on: SR; assay: Growth inhibition against human SR cells assessed as total growth inhibitory concentration incubated for 48 hrs by sulforhodamine B assay
# [36] = tested on: NCI-H460; assay: Antiproliferative activity against human NCI-H460 cells assessed as cell growth at 0.00000001 M incubated for 48 hrs by SRB assay relative to control; conditions: dose 10 nM, read-out: Activity
SMILES,growth at 1 µM [1] [%],growth at 100 µM [2] [%],GI50 [3] [nM],growth at 0.01 µM [4] [%],TGI [5] [nM],TGI [6] [nM],growth at 100 µM [7] [%],growth at 10 µM [8] [%],GI50 [9] [nM],growth at 1 µM [10] [%],growth at 0.01 µM [11] [%],GI50 [12] [nM],GI50 [13] [nM],GI50 [14] [nM],GI50 [15] [nM],growth at 0.1 µM [16] [%],growth at 0.01 µM [17] [%],growth at 1 µM [18] [%],TGI [19] [nM],growth at 0.1 µM [20] [%],also measured
c1ccc(Cn2cnc3ccc(-c4nc(-c5ccc6c(c5)ncn6C5CCCCC5)cn5ccnc45)cc32)cc1,106,-40,1220,99,7550,2600,-33,-32,2930,97,91,1860,3040,1880,1420,93,105,75,> 100000,92,growth at 1 µM [21]: 84%; growth at 10 µM [22]: -37%; growth at 0.01 µM [23]: 100%; growth at 0.01 µM [24]: 84%; growth at 0.1 µM [25]: 93%; growth at 10 µM [26]: -79%; growth at 0.1 µM [27]: 95%; CC50 [28]: > 100000 nM; growth at 100 µM [29]: 9%; growth at 1 µM [30]: 65%; growth at 1 µM [31]: 97%; growth at 100 µM [32]: 23%; growth at 10 µM [33]: -49%; CC50 [34]: > 100000 nM; TGI [35]: > 100000 nM; growth at 0.01 µM [36]: 103%
COc1ccc(-c2cn3ccnc3c(-c3ccc4ncn(C5CCCCC5)c4c3)n2)cc1,63,16,1300,94,> 100000,2490,15,6,2970,84,92,742,1070,2220,361,91,102,37,> 100000,97,growth at 1 µM [21]: 38%; growth at 10 µM [22]: 7%; growth at 0.01 µM [23]: 100%; growth at 0.01 µM [24]: 87%; growth at 0.1 µM [25]: 95%; growth at 10 µM [26]: -2%; growth at 0.1 µM [27]: 88%; CC50 [28]: > 100000 nM; growth at 100 µM [29]: 8%; growth at 1 µM [30]: 54%; growth at 1 µM [31]: 44%; growth at 100 µM [32]: 26%; growth at 10 µM [33]: 21%; CC50 [34]: > 100000 nM; TGI [35]: > 100000 nM; growth at 0.01 µM [36]: 104%
